A selection: hits, their analogues and other compounds. The true share with any hit is near 1.9%.
p47phox inh: p47phox/p22phox peptide binding inhibitors, primary screen, biochemical, uHTS, NADPH oxidase regulatory subunit; actives 0.53% (n = 220,000); fluorescence polarization, 2 h; inhibition, % at 24.7 µM; Neutrophil cytosol factor 1 (Homo sapiens), P14598;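 active means inhibition above about 30%, limit read from the data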;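 further: 0% = p47phox with labelled peptide and 100% = labelled peptide alone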
Target sequence (P14598 whole entry, looked up): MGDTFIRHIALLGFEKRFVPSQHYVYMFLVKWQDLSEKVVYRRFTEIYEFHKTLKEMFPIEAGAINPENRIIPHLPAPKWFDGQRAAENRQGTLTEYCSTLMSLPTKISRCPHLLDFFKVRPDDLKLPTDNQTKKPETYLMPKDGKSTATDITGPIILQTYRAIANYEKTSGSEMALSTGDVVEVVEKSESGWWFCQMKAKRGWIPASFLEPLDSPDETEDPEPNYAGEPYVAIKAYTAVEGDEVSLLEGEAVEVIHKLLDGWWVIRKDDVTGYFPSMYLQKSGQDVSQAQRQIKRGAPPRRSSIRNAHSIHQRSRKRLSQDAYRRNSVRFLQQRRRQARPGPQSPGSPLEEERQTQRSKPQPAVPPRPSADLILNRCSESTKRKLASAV
Dynein cargo inh: inhibitors of GR-EGFP nuclear translocation, primary screen, dynein cargo transport inhibitor project, imaging, high-content, 3617.4 mouse cells; test concentration mostly 20 µM; stimulated with dexamethasone, 1 µM; hits give low values; z-score, hits read low; actives 0.47% (n = 220,000); AID 1381, 2008;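 active means plate z-score of nuclear minus cytoplasmic receptor signal below a set negative limit, without overly bright fluorescence or cell loss, cut at about -3.5 in these data, passing the limit was not always enough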;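 further: z-score of nuclear minus cytoplasmic ring GR-EGFP intensity difference per well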
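Buffer or medium: Induction medium lacking tetracycline, stripped serum | Also added: Dexamethasone agonist, 1.0 µM final, for 30 min | Timing: 48 h induction, 1 h compound, 30 min dex at 37 °C | Detection: Formaldehyde fixation, Hoechst nuclear stain, 10x automated fluorescence imaging | Measure: Nuclear versus cytoplasmic GR-EGFP signal, averaged per well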
RAM inhibit: inhibitors of the yeast RAM network, primary screen, dse1pr::URA3 reporter, 5-FOA selection; inhibition, % at 50 µM; S. cerevisiae dse1pr::URA3 reporter, 5-FOA growth OD615, 2 d; analog-sensitive cbk1-as2 kinase mutant strain; actives 1.8% (n = 190,000);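 active means inhibition above a set limit, 3 SD over mean compound inhibition, cut at about 8.4% in these data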;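 further: 0% = DMSO-only wells with no growth and 100% = 10 µM 1-NA-PP1 full growth; inhibition rescues growth on 5-FOA so higher OD means more RAM inhibition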
p-CIP stab down: p/CIP-EGFP fusion destabilizers, primary screen, fluorescence, F442A cells; Q05BA5; 16 h; decrease of EGFP signal, % at 10 µM; actives 0.01% (n = 290,000);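 active means EGFP signal decrease of at least 30% at 10 µM or well 3 SD below plate mean, unless failing retest; inactive means the rest, including hits failing retest or dose response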
An asterisk follows results filed as active; · = no result shown; + = active, no number.

SMILES	p47phox inh	Dynein cargo inh	RAM inhibit	p-CIP stab down
COc1ccc(CC(=O)OCC(=O)N2N=C(c3ccccc3)CC2c2ccc(OC)cc2)cc1 (stereo not drawn)	0	2.6	8.9*	-8
O=S(=O)(Nc1ccc(O)c(Sc2nc3ccccc3s2)c1)c1ccc(F)cc1	-28	0.68	8.9*	4
Cc1ccc(NC(=O)CSc2nc(C)c(C)c(C)n2)c([N+](=O)[O-])c1	-1	-0.49	8.5*	-7
O=C(NCCCN1CCCCC1)c1ccc(CS(=O)c2ccc(Cl)cc2)o1 (stereo not drawn)	·	·	·	-6
CCCCCCSc1nc(O)c(C2OC(=O)c3c2ccc(OC)c3OC)c(=O)n1-c1ccccc1 (stereo not drawn)	-11	0.56	8.6*	2
COc1ccc(-c2nnc(NC(=O)CSc3ccc(Cl)cc3)s2)cc1OC	41*	0.27	3	-11
COc1cc(NS(=O)(=O)c2ccc(NC(=O)/C=C/c3cccc([N+](=O)[O-])c3)cc2)ncn1	-9	2.4	8.9*	1
CCOC(=O)c1c(-c2cccs2)csc1NC(=O)C(C)(C)C	1	0.86	8.6*	-5
CN=C(NC1CCCCC1)c1ccc([N+](=O)[O-])cc1	·	·	·	-3
O=C(CC1C(=O)NCCN1C(=O)Nc1ccccc1)Nc1cc(Cl)cc(Cl)c1 (stereo not drawn)	·	·	·	7
O=C(NCCC1=CCCCC1)c1ccc(=O)oc1	13	-0.14	1	-6
NC(N)=NS(=O)(=O)c1ccc(NC(=S)NC(=O)c2ccc3c(c2)OCO3)cc1	-32	0.28	9.1*	-16
Cc1nnc(NC(=O)Nc2cccc(Cl)c2)s1	-14	0.25	3	7
CCOC(=O)CCSc1nc(-c2ccc3c(c2)OCO3)cc(C(F)(F)F)c1C#N	-24	-1.3	11*	-21
CN(NC1CC(=O)N(c2ccccc2)C1=O)c1ccccc1 (stereo not drawn)	-8	-1.3	1	2
COc1ccc(C)cc1NC(=O)CSc1nnc(-c2ccccn2)n1Cc1ccco1	-12	1.1	3	-5
CN(C)c1ccc(N=Cc2nc(-c3ccccc3)oc2O)cc1	58*	-0.45	0	-39
Cc1ccc(NC(=O)CCCSc2ccccc2)cc1S(=O)(=O)N1CCOCC1	-16	1.8	8.9*	-6
CCOc1ccccc1-n1nnnc1SCc1nc2ccccc2s1	-41	0.77	9.9*	5
CC(=O)c1ccc(N2CCN(C(=O)C3CCN(S(=O)(=O)c4cccs4)CC3)CC2)cc1	·	·	·	-5
COC(=O)c1cc2c(ccn2-c2ccc(F)cc2)n1Cc1ccc(C#N)cc1	-15	1.2	6	7
O=[N+]([O-])c1ccc(-c2cnc(NO)nc2)cc1	-11	-0.22	3	-5
COc1ccccc1Nc1ncc(-c2cccs2)s1	-2	0.55	9.9*	1
O=C(CSc1nnc(-c2ccco2)c(-c2ccco2)n1)c1ccccc1	4	-0.11	10*	-10
O=C(Nc1ccc(OC(F)F)c(Cl)c1)C(c1ccccc1)c1ccccc1	-8	-0.022	9.6*	-8
SMILES	p47phox inh	Dynein cargo inh	RAM inhibit	p-CIP stab down
Cc1ccc(-c2nnc(-n3ncc(C#N)c3N)c3ccccc23)cc1C	42*	0.31	4	6
COCCCn1c(=O)/c(=C\c2ccccc2OC(F)F)s/c1=C(/C#N)C(=O)N1CCOCC1	-10	-0.19	9.1*	-4
CCOc1ccc(CN2CCN(Cc3cccn3-c3ncccn3)CC2CCO)cc1 (stereo not drawn)	-12	-0.61	1	14
Cc1cccc(C)c1NC(=O)N1C(C(=O)O)CSC1C(=O)O (stereo not drawn)	67*	2.2	2	-2
COc1ccc(S(=O)(=O)N2CC(=O)Nc3ccccc32)cc1	·	·	·	1
CCOC(=O)c1c(NC(=O)c2ccccc2)sc2c1CCc1ccccc1-2	6	0.097	5	-1
CCn1c(=O)c(=O)[nH]c2cc(C(=O)NC(C)c3ccc(S(N)(=O)=O)cc3)ccc21 (stereo not drawn)	·	·	·	-4
CCCOc1ccc(C(=O)CCCC(=O)c2ccc(OCCC)cc2)cc1	·	·	·	5
CCN(CC)S(=O)(=O)c1cc(C(=O)OCC(=O)Nc2cccc(S(=O)(=O)N(C)C)c2)ccc1F	10	-0.88	9.2*	13
CCOC(=O)c1c(C)[nH]c(C(=O)COC(=O)CCSc2ccccc2)c1C	-3	0.39	9.5*	-12
COc1ccc(-c2csc(N(Cc3ccco3)C(=O)c3cccs3)n2)cc1	-58	-0.41	·	-2
COc1ccc2nc(/N=C\N(C)C)sc2c1	-8	-0.93	2	-9
CC(NC(=O)/C=C/c1ccco1)c1nc2ccccc2n1Cc1cccc(Cl)c1 (stereo not drawn)	-7	0.37	1	-8
NS(=O)(=O)c1ccc(NCCCn2ccnc2)c([N+](=O)[O-])c1	·	·	·	-7
COc1ccc(CNC(=O)c2ccccc2C(=O)O)cc1	-5	-0.64	1	-4
COc1ccc(NC(=O)/C=C/c2cc(OC)c(OC)c(OC)c2)cn1	2	-0.64	9.0*	11
COc1ccc(-c2noc(-c3ccccc3-c3ccccc3)n2)cc1OC	-9	0.71	11*	1
COCCCNC(=O)c1c(N)n(-c2ccc(S(N)(=O)=O)cc2)c2nc3ccccc3nc12	-24	-0.11	7	4
CC(=O)Nc1ccc(NC(=O)C(C)Sc2n[nH]c(=O)n2Cc2ccccc2)cc1 (stereo not drawn)	·	·	·	-8
CC(=O)c1c(OC(=O)c2ccccc2)c2ccccc2n1C	-4	0.27	8.4*	-13
CNC(=S)NNC(=O)c1sc2cc(C(F)(F)F)cnc2c1-c1ccccn1	-10	0.0021	8.6*	11
COc1ccc(Br)cc1/C=C/C(=O)c1ccc(NC(C)=O)cc1	7	-3.5*	7	-7
Oc1ccc(-c2nccc(-c3ccc(F)cc3)n2)cc1	·	·	·	-3
[N-]=[N+]=CC(=O)CC(c1ccccc1)N1C(=O)c2ccccc2C1=O (stereo not drawn)	51*	0.67	3	-3
O=C(Nc1ccccc1)C1=C[C@@H](c2ccc(C(F)(F)F)cc2)C[C@@H](OCc2ccc(CO)cc2)O1	·	0.26	9.7*	-4
SMILES	p47phox inh	Dynein cargo inh	RAM inhibit	p-CIP stab down
CC1(C)CC(=O)c2c(O)cc(OCc3ccc(Br)cc3)cc2O1	-3	0.91	8.7*	-14
CCc1nnc(NCC(=O)N2CCc3ccccc32)s1	+	-0.69	1	-3
COCCCN1C(=O)C(O)=C(C(=O)c2ccco2)C1c1cccc(Br)c1 (stereo not drawn)	8	-0.045	2	-5
C=CCN(C(=O)CNC(=O)c1ccco1)C(C(=O)NC1CCCCC1)c1ccc(F)cc1 (stereo not drawn)	5	-0.45	4	-1
Cc1ccc(S(=O)(=O)N(C)c2ccc(OCC(=O)Nc3nnc(C4CC4)s3)cc2)cc1	-60	-0.5	5	2
COC(CNC(=O)CN1CCN(Cc2ccccc2F)C1=O)OC	·	·	·	-6
O=c1oc2cc(Oc3c([N+](=O)[O-])cc(C(F)(F)F)cc3[N+](=O)[O-])ccc2c2c1CCCC2	-5	-3.8*	1	-7
